Compound activity (PubChem BioAssay)
Compounds with a hit are over-represented: about 1.6% of the library has one in this group of screens.
NCF1 inh = p47phox/p22phox peptide binding inhibitors, primary screen, biochemical, uHTS, NADPH oxidase regulatory subunit; fluorescence polarization, 2 h; inhibition, % at 24.7 µM; actives 0.53% (n = 220,000);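 active = inhibition above about 30%, limit read from the data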;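 note: 0% = p47phox with labelled peptide and 100% = labelled peptide alone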
UBC9 SUMO inh = inhibitors of in vitro SUMOylation cascade, primary screen, biochemical, HTRF, uHTS; SUMO-conjugating enzyme UBC9 (Homo sapiens), P63279; actives 0.36% (n = 290,000); inhibition, % at 35 µM; HTRF SUMOylation assay, SAE1/SAE2 + UBC9; in the data active = inhibition above about 50%, passing the limit was not always enough
14-3-3 Bad inh = inhibitors of 14-3-3 zeta/Bad binding, primary screen, biochemical, TR-FRET, bovine 14-3-3 zeta; 14-3-3 protein zeta/delta (Bos taurus), P63103; inhibition, % at 21.7 µM; actives 0.71% (n = 220,000); TR-FRET 14-3-3zeta/Dy647-pBad peptide displacement, 1 h;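 active = inhibition above about 70%, limit read from the data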;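 note: 0% = full 14-3-3 plus peptide FRET controls and 100% = background without 14-3-3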
eIF4E 4G PPI = eIF4E–eIF4G protein interaction inhibitors, primary screen, biochemical, uHTS, TR-FRET, eIF4GI fragment | Eukaryotic translation initiation factor 4E (Mus musculus) + Eukaryotic translation … | AID 782, 2007 | inhibition, % at 21.7 µM | actives 0.37% (n = 220,000) | TR-FRET eIF4E-eIF4GI(517-606) binding, 2 h;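 active = inhibition above about 30%, limit read from the data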;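 note: 0% = full FRET control wells and 100% = background wells lacking eIF4GI fragment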
Tb MetRS inh = T. brucei MetRS inhibitors, primary screen, biochemical, luminescence | methionyl-tRNA synthetase (Trypanosoma brucei brucei) | inhibition, % at 11.9 µM | AID 624268, 2012 | actives 0.4% (n = 360,000) | purified T. brucei MetRS, ATP depletion, Kinase-Glo luminescence;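 active = inhibition above a per-plate cutoff of the control wells' mean inhibition plus 3 SD, cut at about 5.5% in these data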;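 note: 0% = DMSO wells median and 100% = median of wells with control inhibitor compound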
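Assay system: T. brucei methionyl-tRNA synthetase, purified | Medium: HEPES buffer with MgCl2, KCl, DTT, spermine, BSA, pyrophosphatase | Compound: 11.9 µM single point | Incubation: 15 min enzyme-compound preincubation, 2 h reaction, 10 min detection, 25 °C | Measured by: Kinase-Glo luciferase luminescence reporting remaining unconsumed ATP | Measure: % inhibition normalized to control-well medians | Replication: Singlicate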
p97 ATPase inh = inhibitors of human p97 ATPase, primary screen, biochemical; Transitional endoplasmic reticulum ATPase (Homo sapiens), P55072; recombinant p97 ATPase, Kinase-Glo ATP luminescence, 3 h; inhibition, % at 8 µM; actives 0.42% (n = 220,000); AID 1481, 2009;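 note: 0% = DMSO vehicle and 100% = wells lacking enzyme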
Tb MetRS conf = T. brucei MetRS inhibitors, confirmation, biochemical, luminescence | shares compounds with Tb MetRS inh | T. brucei MetRS enzyme, luminescence (ATP depletion) | inhibition, % at 11.9 µM | actives 93% (n = 1,400); in the data active = inhibition above about 7%
Jurkat cytotox = Jurkat T cell cytotoxicity, cytotoxicity control for T. brucei MetRS inhibitor project, luminescence, high throughput | shares compounds with Tb MetRS inh | Jurkat cells viability, ATP luminescence | inhibition, % at 8.3 µM | actives 12% (n = 1,400) | AID 624413, 2012;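 note: 0% = vehicle and 100% = reference inhibitor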
TbMetRS FP orth = T. brucei MetRS inhibitors, orthogonal assay for T. brucei MetRS inhibitor project, biochemical, fluorescence polarization | inhibition, % at 11.9 µM | shares compounds with Tb MetRS inh | purified T. brucei MetRS | actives 44% (n = 1,400); in the data active = inhibition above about 17%;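 note: 0% = vehicle wells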
The depositor's hits bear a star; . = not tested or not shown; ! = repeats disagree. Cut-off read from the data, not from the text of the source, unless noted: active = inhibition above about 15%; inactive = the rest.

SMILES	NCF1 inh	UBC9 SUMO inh	14-3-3 Bad inh	eIF4E 4G PPI	Tb MetRS inh	p97 ATPase inh	Tb MetRS conf	Jurkat cytotox	TbMetRS FP orth
O=C(NCCN1CCC2(CC1)C(=O)NCN2c1cccc(F)c1)c1ccc2ccccc2c1	.	.	.	.	0	.	.	.	.
Clc1ccc(C(c2ccc(Cl)cc2)n2cc[n+](CC(OCc3ccc(Cl)cc3Cl)c3ccc(Cl)cc3Cl)c2)cc1 (stereo not drawn)	.	.	.	.	8.7*	.	13*	82*	178*
O=C1NCN(c2ccccc2)C12CCN(C(c1ccnc3ccccc13)c1nnnn1-c1ccc3c(c1)OCCO3)CC2 (stereo not drawn)	.	.	.	.	0	.	.	.	.
COc1ccc(-n2nnnc2C(c2cccs2)N2CCC3(CC2)C(=O)NCN3c2ccccc2)cc1 (stereo not drawn)	.	.	.	.	0	.	.	.	.
Fc1ccc(N2Cc3ccccc3-n3nncc3C2)cc1	.	.	.	.	-1	.	.	.	.
CCN1C(=O)/C(=C/c2ccc3c(c2)CCN3CCCCl)C(=O)NC1=S	3	25	-28	9	0	6	.	.	.
O=C1Nc2ccccc2C1Cc1nc2ccccc2c(=O)n1-c1ccccc1 (stereo not drawn)	-9	-2	10	2	9.1*	-2	6.2*	-5	10
Clc1ccc(COC(Cn2ccnc2)c2ccc(Cl)cc2Cl)cc1 (stereo not drawn)	5	30	-7	-1	6.1*	-3	20*	13	14
COCCCNC(=O)c1c(N)n(Cc2ccco2)c2nc3ccccc3nc12	-21	39	3	5	0	6	.	.	.
CCN(CC)C(=O)c1ccc(NC(=O)c2ccc(-n3cncn3)c([N+](=O)[O-])c2)cc1	.	.	.	.	8.0*	.	43*	8	26*
CN(C)c1ccc(/C=C2/C(=O)NC(=O)N(CCc3ccc(F)cc3)C2=O)cc1	-6	7	6	-12	0	-3	.	.	.
Cc1ccc2nc3c(cc2c1)CC1(C(=O)N(C)C(=O)N(C)C1=O)C1COCCN31 (stereo not drawn)	-8	27	4	1	7.1*	3	4	-5	7
CN(C)Cc1c[nH]c2cc([N+](=O)[O-])ccc12	.	.	.	.	6.7*	.	30*	-3	14
NC(=O)c1cn(C2OC(CO)C(O)C2O)c2ncnc(N)c12 (stereo not drawn)	-1	-25	9	-6	5.9*!	-4	12*	97*	12
CSc1ccc(C(=O)C2CCCN(Cc3cc4ccccc4[nH]3)C2)cc1 (stereo not drawn)	-44	-14	-6	0	7.1*	1	15*	8	-2
